# TPT1 inhibitor: inhibitors of Candida albicans tRNA 2'-phosphotransferase TPT1. inhibition, % at 5 µM. recombinant caTPT1, FP RNA substrate dephosphorylation. AID 1962. 0.81% of 300,000 active;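 active = inhibition above the mean of all tested compounds plus 3 SD, set per screening campaign, cut at about 24% in these data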;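 note: plate controls were DMSO alone for no effect and ferristatin control at 100 nM for full effect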
# HNF4A DNA FP: change in binding of human HNF4 alpha to DNA; P41235; HNF4a-FITC DNA binding, fluorescence polarization, 1 h; activity change, % at 10 µM; 0.3% of 360,000 active; AID 1224865; in the data active = activity change above about 30%, passing the limit was not always enough
# IDE cell activ: activators of human insulin-degrading enzyme in cells. HEK cells, FAbeta-B cleavage, fluorescence polarization; 0% vehicle, 100% cell-free pure enzyme wells. activation, % at 5.96 µM. 0.073% of 340,000 active. AID 493087;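 active = activation above the mean of all tested compounds plus 3 SD, set per screening campaign, cut at about 17% in these data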
# Rpn11 block: inhibitors of human proteasome Rpn11 | inhibition, % at 20 µM | 0.59% of 360,000 active | human 26S proteasome, Ub4-pepOG fluorescence polarization; 20S core pre-blocked with epoxomicin;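 active = inhibition at 20 µM, scaled to each plate's controls, above about 33%, limit read from the data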
# IDE cell inh: inhibits human insulin-degrading enzyme in HEK cells; P14735; inhibition, % at 5.59 µM; 0.41% of 320,000 active; FAbetaB cleavage, fluorescence polarization;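 active = percent inhibition above the average of all tested compounds plus 3 SD, set per screening campaign, cut at about 16% in these data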;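 note: IDE supplied by intact live HEK cells; FP after avidin binding of uncleaved biotin substrate so inhibition keeps polarization high; 0% = DMSO wells and 100% = 60 µM reference IDE inhibitor Ii1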
# CSN inh: inhibitors of human CSN-mediated cullin deneddylation; Q92905; Purified CSN, SCF-Nedd8-OG deneddylation, fluorescence polarization; inhibition, % at 12.5 µM; 0.38% of 360,000 active; AID 651999;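 active = pattern-corrected inhibition above about 35%, with an unprinted fluorescence ratio check between 0.5 and 1.5, limit read from the data, passing the limit was not always enough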;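 note: 0% = enzyme with substrate and 100% = substrate without enzyme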
# Target sequence (Q92905 whole entry, looked up, one chain of several): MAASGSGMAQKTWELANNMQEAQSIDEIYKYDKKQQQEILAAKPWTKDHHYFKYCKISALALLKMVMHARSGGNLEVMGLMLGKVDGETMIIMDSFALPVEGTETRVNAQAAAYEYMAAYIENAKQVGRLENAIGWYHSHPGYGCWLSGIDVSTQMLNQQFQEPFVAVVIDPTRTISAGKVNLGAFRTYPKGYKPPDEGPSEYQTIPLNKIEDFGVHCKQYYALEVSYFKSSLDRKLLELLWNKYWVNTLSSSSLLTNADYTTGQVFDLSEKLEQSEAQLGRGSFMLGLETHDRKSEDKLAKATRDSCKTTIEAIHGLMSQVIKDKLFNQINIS
#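 Assay system: HEK293T-derived human Csn5 enzyme; quantity: 0.24 nM enzyme; medium: Tris/NaCl/DTT buffer, pH 7.5; also added: substrate SCFSkp2-Nedd8OG, 10 nM; doses: 12.5 µM compound; schedule: 90 min reaction at room temperature; signal: FP; read-out: % inhibition of substrate cleavage by Csn5; benchmarks: substrate-only high control, full reaction low control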
# TPT1 inh confirm: confirmation of Candida albicans TPT1 inhibitors. recombinant caTPT1, fluorescence polarization, RNase T1 coupled. 74% of 2,400 active. inhibition, % at 5 µM. shares compounds with TPT1 inhibitor;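 active = inhibition above the primary screen limit, the mean inhibition of all tested compounds plus 3 SD, cut at about 25% in these data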
# RNase T1 inh: RNase T1 inhibition in TPT1 counter-screen; shares compounds with TPT1 inhibitor; RNase T1 cleavage, fluorescence polarization, 1536-well; inhibition, % at 5 µM; 83% of 2,400 active;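 active = inhibition above the solvent-only control well mean plus 3 SD, limit set per screening run, cut at about 23% in these data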;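 note: plate controls were DMSO wells with enzyme for no effect and wells without RNase T1 for full effect; inhibitors block cleavage so intact labeled substrate keeps polarization high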
# Target sequence (P00651 whole entry, looked up): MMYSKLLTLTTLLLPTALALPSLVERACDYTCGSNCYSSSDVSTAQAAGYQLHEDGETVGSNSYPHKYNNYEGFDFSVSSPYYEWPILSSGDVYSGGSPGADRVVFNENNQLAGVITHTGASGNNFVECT
# IDE inh confirm: cellular human IDE inhibition, confirmation; HEK cells, FAbetaB cleavage, fluorescence polarization; 51% of 1,200 active; inhibition, % at 5.59 µM; shares compounds with IDE cell inh;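 active = mean inhibition across triplicate wells above the cutoff set by the earlier primary insulin-degrading enzyme screen, cut at about 16% in these data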;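 note: 0% = DMSO wells and 100% = 60 µM reference IDE inhibitor Ii1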
# HEK cytotox: HEK cell cytotoxicity, counter-screen for IDE inhibitors | shares compounds with IDE cell inh | HEK293 cytotoxicity, ATP luminescence | inhibition, % at 5.59 µM | 28% of 1,200 active; in the data active = inhibition above about 22%;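 note: 0% = vehicle wells and 100% = reference cytotoxic drug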
# Rpn11 inh conf: Rpn11 inhibition confirmation, single concentration; 29% of 1,900 active; purified human 26S proteasome, Ub4-pepOG fluorescence polarization; proteasome pretreated with epoxomicin; inhibition, % at 20 µM; shares compounds with Rpn11 block; AID 602318
# MMP-2 counter-1: blocks human MMP-2, flagging nonselective RPN11 hits; shares compounds with Rpn11 block; recombinant MMP-2, FRET peptide cleavage fluorescence; inhibition, % at 20 µM; 4% of 1,900 active;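 note: human MMP-2 activated beforehand with APMA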
# Thrombin FP: blocks bovine thrombin, flagging nonselective RPN11 hits. bovine thrombin cleavage of Ub4-pepOG, fluorescence polarization. 13% of 1,900 active. AID 602333. shares compounds with Rpn11 block. inhibition, % at 20 µM;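 active = mean inhibition at least 40% at 20 µM, or signal 3 deviations below plate average, so some actives read negative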;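 note: plate controls were thrombin with DMSO for no effect and buffer wells lacking thrombin for full effect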
# CSN5 deneddyl: Csn5 (human) deneddylation inhibition, single-concentration validation; shares compounds with CSN inh; Csn5 deneddylation of SCF-Nedd8OG, fluorescence polarization, 90 min; inhibition, % at 16.6 µM; 62% of 540 active; AID 720654; in the data active = inhibition above about 50%;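 note: 0% = DMSO with enzyme and 100% = no enzyme wells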
# MMP-2 counter-2: MMP-2 (human) inhibition, counter-screen for CSN hits; shares compounds with CSN inh; recombinant MMP-2, FRET substrate fluorescence, 60 min; inhibition, % at 16.6 µM; 33% of 540 active;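 active = corrected plate-normalized z-score of 5 or more, or -5 or less, or inhibition of 15% or more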;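 note: plate controls were DMSO wells with enzyme for no effect and buffer wells lacking MMP-2 for full effect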
# Thrombin cntr: blocks bovine thrombin in a CSN deneddylation counter-screen. shares compounds with CSN inh. bovine thrombin cleavage of Ub4-pepOG, fluorescence polarization. inhibition, % at 16.6 µM. 49% of 540 active. AID 720656;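 active = inhibition at or above a set limit, with a fluorescence interference ratio between 0.5 and a set maximum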
# An asterisk follows results filed as active; i = inactive; / = no result shown; + = active, no number. Rows were chosen to be rich in hits. Some 1.7% of all compounds tested hit in one or more screens of this group. Cut-off read from the data, not from the text of the source, unless noted: active = inhibition above about 40%; inactive = the rest.
SMILES,TPT1 inhibitor,HNF4A DNA FP,IDE cell activ,Rpn11 block,IDE cell inh,CSN inh,TPT1 inh confirm,RNase T1 inh,Rpn11 inh conf,MMP-2 counter-1,Thrombin FP,CSN5 deneddyl,MMP-2 counter-2,Thrombin cntr,others
Cc1cc(C)cc(N2C(=O)NC(=O)/C(=C\C=C\c3ccco3)C2=O)c1,47*,6,-8,37,8,59*,45*,62*,/,/,/,59*,6,24*,
CC(C)c1ccc(-n2c(O)c(/C=N/NC(=O)c3ccncc3)c(=O)[nH]c2=O)cc1,8,4,-1,1,-4,1,/,/,/,/,/,/,/,/,
c1ccc2c(c1)CN(Cc1ccc3c(c1)OCO3)Cc1cnnn1-2,/,-2,/,8,/,3,/,/,/,/,/,/,/,/,
CCCCN1C(=O)/C(=C/c2ccc(N(C)C)cc2)C(=O)N(Cc2ccco2)C1=O,150*,20,-10,/,4,132*,110*,116*,/,/,/,86*,4,14,
COc1ccc(OC)c(N=Cc2c(O)n(Cc3ccccc3)c(=S)[nH]c2=O)c1,5,11,4,34,-2,14,/,/,/,/,/,/,/,/,
O=C1NC(=O)N(c2ccc3c(c2)OCO3)C(=O)/C1=C\c1ccc(N2CCCCC2)o1,126*,169,-34,/,19*,89*,148*,145*,/,/,/,138*,-26,54,IDE inh confirm=21*;HEK cytotox=14
COc1ccc(CCn2c(O)c(C=Nc3ccc(NC(C)=O)cc3)c(=O)[nH]c2=O)cc1OC,7,5,/,46*,-1,38*,/,/,16,i,1,/,/,/,
COc1ccc2nc(/N=C/c3c(O)n(-c4cccc(Cl)c4)c(=O)[nH]c3=O)sc2c1,55*,1,-3,48*,5,23,14,17,2,-22,-13,/,/,/,
Cn1c(O)c(/C=C/C=Nc2ccccc2)c(=O)n(C)c1=S,134*,95*,-17,118*,27*,75*,67*,74*,113*,-74,+,/,-100*,-1,IDE inh confirm=45*;HEK cytotox=5
CC1=NCCc2c1[nH]c1ccccc21,25*,37,2,62*,6,18,17,22*,-4,-29,-6,/,/,/,
CCc1ccccc1N1C(=O)/C(=C/c2ccc(N3CCN(C)CC3)o2)C(=O)NC1=S,106*,55*,-20,/,1,128*,142*,138*,/,/,/,12,-1,77*,
Cc1ccccc1N1C(=O)NC(=O)/C(=C\c2cc(Br)c(N3CCOCC3)o2)C1=O,96*,135,-14,/,2,103,141*,140*,/,/,/,/,/,/,
CCOc1ccc(N=Cc2c(O)n(CCc3ccc(OC)c(OC)c3)c(=O)[nH]c2=O)cc1,3,11,11,19,-1,29,/,/,/,/,/,/,/,/,
O=C1NC(=O)N(Cc2ccc(F)cc2)C(=O)/C1=C\C=C\c1ccco1,90*,30,-18,/,19*,99*,48*,63*,/,/,/,73*,8,17*,IDE inh confirm=9;HEK cytotox=12
CCc1ccccc1N1C(=O)CC(=O)NC1=O,6,6,1,28*,1,4,/,/,-8,-37,4,/,/,/,
CCN(CC)c1ccc(/C=C2\C(=O)NC(=O)N(Cc3ccco3)C2=O)cc1,38*,5,-4,18,5,54*,93*,112*,/,/,/,85*,-6,9,
S=P(NCCSCc1ccccc1)(N1CC1)N1CC1,/,1,-3,3,/,-1,/,/,/,/,/,/,/,/,
CC1(C)OC(c2ccccc2)=C/C(=C/C=C2C(=O)NC(=S)NC2=O)O1,129*,/,/,/,21*,/,77*,76*,/,/,/,/,/,/,IDE inh confirm=142*;HEK cytotox=14
CCC1(CC)C(=O)NC(=O)N(CCc2ccccn2)C1=O,/,-5,3,5,/,0,/,/,/,/,/,/,/,/,
C[C@]12CCC3C(CC[C@H]4C[C@H](O)CC[C@]34C)C1C[C@@H](CCCCl)[C@@H]2O (stereo partly specified),/,-2,/,6,-1,-1,/,/,/,/,/,/,/,/,
C=CCn1c(O)c(C(C)=NCCC2=CCCCC2)c(=O)[nH]c1=O,-2,1,2,2,1,0,/,/,/,/,/,/,/,/,
CCOC(=O)[C@]12Cc3cc4ccccc4cc3[C@H]1N(Cc1ccccc1)C(=O)c1cc(OC)ccc12,/,-5,/,/,/,0,/,/,/,/,/,/,/,/,
COc1ccc(C(SCC(NC(=O)OCc2ccccc2)C(=O)O)c2ccc(OC)cc2)cc1 (stereo unspecified),/,-2,/,-3,/,4,/,/,/,/,/,/,/,/,
Cc1ccccc1N1C(=O)CC(=O)NC1=O,8,2,0,4,4,-3,/,/,/,/,/,/,/,/,
CC(C)c1ccc(-n2c(O)c(/C=N/NC(=O)c3ccccc3O)c(=O)[nH]c2=S)cc1,9,9,2,48*,-5,5,/,/,53*,36,0,/,/,/,
CC(C)c1ccc(N2C(=O)NC(=O)/C(=C/C=C/c3ccco3)C2=O)cc1,102*,66*,-23,/,12,135*,70*,72*,/,/,/,0,2,52*,
